The source of these data is the array DNA melting data of Ke et al. (doi:10.1101/2024.01.08.574731).

A short description of data set [1]: melting temperature; fluorescence melt of hairpins on a sequencing array, two-state fit, raised by 9.35 °C to match UV melts. The note with it: sodium 0.088 M. The method in brief: (§1)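 To match UV melts, fitted temperatures were raised by 9.35 °C. These fits were bootstrapped two-state models that gave melting temperature and folding enthalpy, combined by inverse variance over four replicates. The input was normalised Cy3 fluorescence of library hairpins with annealed Cy3 and quencher oligos on a sequenced MiSeq flow cell, imaged in 50 mM Na-HEPES pH 8.0, 25 mM NaCl in 2.5 °C steps up to 60 °C.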

Data set [2] in a line: folding enthalpy; higher = less favourable; fluorescence melt of hairpins on a sequencing array, two-state fit. The note with it: sodium 0.088 M. The method in brief: as §1

In the case of GTACTCGAAAGAGTTTAC ((((((....)))..))), the Tm in data set [1] came to 30 °C. Also, in data set [2], the folding enthalpy was -9.32 kcal/mol.
In the case of GTACTGACGAAAGTCTAC (((..(((....)))))), in data set [1], the Tm was found to be 21.8 °C. The folding enthalpy in data set [2] is -6.65 kcal/mol.
Regarding GTACTGCGAAAGCAATAC (((.(((....))).))), the Tm in data set [1] is 37.4 °C. In addition, the folding enthalpy in data set [2] is -21.6 kcal/mol.
In the case of GTACTGCGAAAGCATTAC (((.(((....))).))), in data set [1], the Tm was determined as 41.7 °C. In addition, the folding enthalpy in data set [2] was -22.5 kcal/mol.
As to GTACTGGCGAAAGCCTAC (((..(((....)))))), the Tm in data set [1] was 26.3 °C. In addition, the folding enthalpy in data set [2] was -11 kcal/mol.
Regarding GTACTGGGAAACCAGTGC (.(((((....))))).), the Tm in data set [1] worked out at 50.2 °C. Also, the folding enthalpy in data set [2] was -22.6 kcal/mol.
On to GTACTTCGAAAGAATTAC (((.(((....))).))), for which the Tm in data set [1] is 32.2 °C. The folding enthalpy in data set [2] was -18.6 kcal/mol.
Regarding GTAGAACCGAAAGGTTAC (((..(((....)))))), the Tm in data set [1] was 32.5 °C. Besides, in data set [2], the folding enthalpy was -13.3 kcal/mol.
For GTAGAACGAAAGTTGTAC (((.(((....))).))), in data set [1], the Tm came to 42.8 °C. In addition, the folding enthalpy in data set [2] is -31.7 kcal/mol.
In the case of GTAGAAGGAAACCTCTAC (((((.(....).))))), the Tm in data set [1] worked out at 33.4 °C. The folding enthalpy in data set [2] was -18.1 kcal/mol.
As to GTAGAAGGAAACTTCTGC (.(((((....))))).), in data set [1], the Tm was 39 °C. Further, the folding enthalpy in data set [2] is -23.1 kcal/mol.
Regarding GTAGACCGAAAGGTATAC (((.(((....))).))), in data set [1], the Tm came to 51.7 °C. Moreover, in data set [2], the folding enthalpy is -36 kcal/mol.
With GTAGACCGAAAGGTTTAC (((.(((....))).))), the Tm in data set [1] was 48.5 °C. Besides, in data set [2], the folding enthalpy was -27.9 kcal/mol.
As to GTAGACGAAAGTCACTAC ((((((....)))..))), the Tm in data set [1] came to 41.1 °C. Also, in data set [2], the folding enthalpy is -14.2 kcal/mol.
On to GTAGACGAAAGTCAGTAC ((((((....)))..))), for which, in data set [1], the Tm was 28.6 °C. The folding enthalpy in data set [2] is -9.2 kcal/mol.
With GTAGACGAAAGTCCTAC ((((((....))).))), the Tm in data set [1] is 36.4 °C. In addition, in data set [2], the folding enthalpy is -19.7 kcal/mol.
Take GTAGACGAAAGTCGGTAC ((((((....)))..))): in data set [1], the Tm was 34.6 °C. Also, in data set [2], the folding enthalpy is -11.8 kcal/mol.
With GTAGACGAAAGTCGTAC ((((((....))).))), the Tm in data set [1] was 49.9 °C. Also, the folding enthalpy in data set [2] is -23.6 kcal/mol.
With GTAGACGGAAACATCTAC (((((.(....).))))), the Tm in data set [1] came out at 31 °C. The folding enthalpy in data set [2] was -21 kcal/mol.
Consider GTAGACGGAAACGTCTGC (.(((((....))))).), for which the Tm in data set [1] came out at 55.1 °C. Further, the folding enthalpy in data set [2] was -24.6 kcal/mol.
For GTAGAGGAAACTCTAC ((((((....)))))), in data set [1], the Tm is 49.1 °C. The folding enthalpy in data set [2] is -25.3 kcal/mol.
For GTAGAGTCGAAAGACTAC (((..(((....)))))) the same measures were 35.1 °C and -10.8 kcal/mol.
As for GTAGATGGAAACACCTAC ((((.((....)).)))), the Tm in data set [1] amounted to 32.9 °C. Also, in data set [2], the folding enthalpy was -20.9 kcal/mol.
Consider GTAGCACCGAAAGGTTAC (((..(((....)))))), for which the Tm in data set [1] is 29.2 °C. In addition, in data set [2], the folding enthalpy is -8.52 kcal/mol.
Regarding GTAGCACGAAAGTGGTAC (((.(((....))).))), the Tm in data set [1] came out at 60.9 °C. The folding enthalpy in data set [2] is -33.7 kcal/mol.
In the case of GTAGCCCGAAAGGGATAC (((.(((....))).))), in data set [1], the Tm was found to be 64.3 °C. For the same sequence, the folding enthalpy in data set [2] was -33.7 kcal/mol.
As to GTAGCCCGAAAGGGTAC (((.(((....)))))), the Tm in data set [1] was 48.6 °C. In addition, the folding enthalpy in data set [2] is -17.7 kcal/mol.
As for GTAGCCGAAAGGCGCTAC ((((((....)))..))), in data set [1], the Tm was found to be 42.8 °C. Further, the folding enthalpy in data set [2] is -9.33 kcal/mol.
For GTAGCCGAAAGGCGTAC ((((((....))).))), the Tm in data set [1] amounted to 57.5 °C. In data set [2], the folding enthalpy was -15.7 kcal/mol.
As to GTAGCCGAAAGGCTTAC ((((((....))).))), in data set [1], the Tm is 43.1 °C. In addition, in data set [2], the folding enthalpy is -10.3 kcal/mol.
GTAGCCGGAAACGGCTGC (.(((((....))))).): the Tm in data set [1] worked out at 60.9 °C. Also, in data set [2], the folding enthalpy was -15.9 kcal/mol.
Consider GTAGCGGAAACGCTAC ((((((....)))))), for which, in data set [1], the Tm stood at 65.3 °C. The folding enthalpy in data set [2] was -30.2 kcal/mol.
In the case of GTAGCGGGAAACCGTTAC (((.(((....))).))), the Tm in data set [1] is 47.8 °C. Besides, the folding enthalpy in data set [2] is -30.2 kcal/mol.
Regarding GTAGCTGGAAACAACTAC ((((.((....)).)))), in data set [1], the Tm amounted to 35.9 °C. Besides, the folding enthalpy in data set [2] is -27.2 kcal/mol.
For the sequence GTAGCTGGAAACAGCTGC (.(((((....))))).), in data set [1], the Tm is 55.2 °C. Moreover, the folding enthalpy in data set [2] was -26.3 kcal/mol.
In the case of GTAGCTGGAAACGGTTAC (((.(.(....).).))), the Tm in data set [1] amounted to 28.9 °C. Besides, the folding enthalpy in data set [2] was -18.7 kcal/mol.
On to GTAGGAGGAAACCCCTAC (((((.(....).))))), for which, in data set [1], the Tm was 38.3 °C. The folding enthalpy in data set [2] was -32.4 kcal/mol.
For GTAGGCGAAAGCCATAC ((((((....))).))) the same measures were 43.8 °C and -11.2 kcal/mol.
In the case of GTAGGCGAAAGCCCATAC ((((((....)))..))), the Tm in data set [1] was 28.2 °C. Moreover, the folding enthalpy in data set [2] is -8.87 kcal/mol.
As for GTAGGCGAAAGCCCTTAC ((((((....)))..))), the Tm in data set [1] was determined as 37.9 °C. For the same sequence, the folding enthalpy in data set [2] was -9.27 kcal/mol.
In the case of GTAGGCGAAAGCCGATAC ((((((....)))..))), the Tm in data set [1] is 41.5 °C. In addition, the folding enthalpy in data set [2] is -10.1 kcal/mol.
Consider GTAGGCGAAAGCCGTAC ((((((....))).))), for which the Tm in data set [1] was found to be 57.3 °C. For the same sequence, the folding enthalpy in data set [2] is -13 kcal/mol.
With GTAGGCGAAAGCCTGTAC ((((((....)))..))), the Tm in data set [1] turned out to be 34.6 °C. Further, in data set [2], the folding enthalpy was -9.44 kcal/mol.
As for GTAGGCGGAAACGTCTAC ((((.((....)).)))), the Tm in data set [1] is 53.1 °C. The folding enthalpy in data set [2] is -39.1 kcal/mol.
Take GTAGGGGAAACCCTAC ((((((....)))))): the Tm in data set [1] was found to be 55.4 °C. Further, the folding enthalpy in data set [2] is -36.7 kcal/mol.
GTAGGGGGAAACCCTTAC (((.(((....))).))): in data set [1], the Tm stood at 42 °C. Besides, the folding enthalpy in data set [2] was -17.4 kcal/mol.
GTAGGTGGAAACACCTAC (((((((....))))))): in data set [1], the Tm amounted to 60.5 °C. For the same sequence, in data set [2], the folding enthalpy is -36.7 kcal/mol.
Take GTAGTACCGAAAGGTTAC (((..(((....)))))): in data set [1], the Tm was found to be 29.8 °C. Moreover, in data set [2], the folding enthalpy is -11.1 kcal/mol.
Consider GTAGTACGAAAGTATTAC (((.(((....))).))), for which the Tm in data set [1] stood at 41.5 °C. Also, the folding enthalpy in data set [2] was -31.3 kcal/mol.
On to GTAGTAGGAAACTACTGC (.(((((....))))).), for which the Tm in data set [1] stood at 45.7 °C. For the same sequence, the folding enthalpy in data set [2] is -27.5 kcal/mol.
Regarding GTAGTCCGAAAGGATAC (((.(((....)))))), in data set [1], the Tm was 38 °C. Further, the folding enthalpy in data set [2] was -15.8 kcal/mol.
Take GTAGTCGAAAGACTGTAC ((((((....)))..))): the Tm in data set [1] was 32.1 °C. Also, the folding enthalpy in data set [2] was -13.8 kcal/mol.
With GTAGTCGGAAACAACTAC (((((.(....).))))), the Tm in data set [1] was 33.6 °C. The folding enthalpy in data set [2] was -24.5 kcal/mol.
As to GTAGTCGGAAACGACCAC ((.((((....)))).)), the Tm in data set [1] turned out to be 37.4 °C. The folding enthalpy in data set [2] is -14.5 kcal/mol.
For GTAGTCTCGAAAGAGTAC (((..(((....)))))), in data set [1], the Tm stood at 31.9 °C. Besides, the folding enthalpy in data set [2] is -17.3 kcal/mol.
